What was measured:
[1] = biological target: CYP2C19 (Homo sapiens, UniProt P33261); test: Inhibition of CYP2C19 in human liver microsomes assessed as remaining activity at 10 uM using S-mephenytoin as substrate preincubated for 5 mins followed by addition of NADPH regenerating system and measured after 15 mins by LC-MS/MS analysis relative to control; type: ADME; settings: probe S-mephenytoin, read-out: Activity
How it was run: (§1)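 Human liver microsomes (0.25 mg/mL) in 0.1 M phosphate buffer with test article at 0 or 10 μM and substrate cocktail, preincubated 5 min at 37 °C. Cocktail A: phenacetin 50 μM, coumarin 2.5 μM, S-mephenytoin 100 μM, dextromethorphan 5 μM, midazolam 2.5 μM. Cocktail B: bupropion 50 μM, amodiaquine 2.5 μM, tolbutamide 100 μM, chlorzoxazone 50 μM. NADPH system added, then 15 min at 37 °C; acetonitrile quench, LC-MS/MS.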

[2] = Efflux ratio of apparent permeability from basolateral to apical side over apical to basolateral side in human Caco2 cells at 25 uM; type: ADME, cell-based; settings: Caco-2
[3] = Metabolic stability in mouse liver microsomes assessed as parent compound remaining at 1 uM preincubated for 5 mins followed by addition of NADPH regenerating system and measured after 30 mins by LC-MS/MS method; type: ADME, microsome; settings: read-out: Stability
How it was run: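 Liver microsomes (0.5 mg/mL; human, dog or mouse) in 0.1 M phosphate buffer with test article at 1 μM, preincubated 5 min at 37 °C. NADPH regenerating system added, then 30 min at 37 °C. Acetonitrile with chlorpropamide internal standard added, sample centrifuged, supernatant analysed by LC-MS/MS.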

[4] = biological target: CYP3A4 (Homo sapiens, UniProt P08684); test: Inhibition of CYP3A4 in human liver microsomes assessed as remaining activity at 10 uM using midazolam as substrate preincubated for 5 mins followed by addition of NADPH regenerating system and measured after 15 mins by LC-MS/MS analysis relative to control; type: ADME; settings: probe midazolam, read-out: Activity; how it was run: as §1
[5] = biological target: CYP2C9 (Homo sapiens, UniProt P11712); test: Inhibition of CYP2C9 in human liver microsomes assessed as remaining activity at 10 uM using tolbutamide as substrate preincubated for 5 mins followed by addition of NADPH regenerating system and measured after 15 mins by LC-MS/MS analysis relative to control; type: ADME; settings: probe tolbutamide, read-out: Activity; how it was run: as §1
[6] = Metabolic stability in human plasma assessed as parent compound remaining at 10 uM after 30 mins by LC-MS/MS method; type: ADME, cell-free; settings: read-out: Stability
How it was run: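 Human plasma spiked with test article at 10 μM and incubated at 37 °C for 0, 30 and 120 min. Acetonitrile with chlorpropamide internal standard added, sample centrifuged at 4 °C, supernatant analysed by LC-MS/MS; result given as percent remaining.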

[7] = Metabolic stability in rat plasma assessed as parent compound remaining at 10 uM after 30 mins by LC-MS/MS method; type: ADME, cell-free; settings: read-out: Stability
How it was run: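 Rat plasma spiked with test article at 10 μM and incubated at 37 °C, sampled at 0, 30 and 120 min. Acetonitrile containing chlorpropamide internal standard added, then vortexed and centrifuged at 4 °C; supernatant quantified by LC-MS/MS as % remaining. Procaine and diltiazem served as positive controls.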

[8] = biological target: CYP2E1 (Homo sapiens, UniProt P05181); test: Inhibition of CYP2E1 in human liver microsomes assessed as remaining activity at 10 uM using chlorzoxazone as substrate preincubated for 5 mins followed by addition of NADPH regenerating system and measured after 15 mins by LC-MS/MS analysis relative to control; type: ADME; settings: probe chlorzoxazone, read-out: Activity; how it was run: as §1
[9] = Protein binding in rat plasma at 10 uM after 4 hrs by rapid equilibrium dialysis method; type: ADME, cell-free; settings: read-out: PPB (converted)
How it was run: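 Rapid equilibrium dialysis of human or rat plasma dosed at 10 μM against PBS pH 7.4, 4 h at 37 °C. Plasma and buffer aliquots were matrix-matched with blank buffer or plasma, precipitated with acetonitrile containing chlorpropamide internal standard, and analysed by LC-MS/MS. Dexamethasone and warfarin served as positive controls.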

[10] = biological target: T1, CYP2B6 (Homo sapiens, UniProt P20813); test: Inhibition of CYP2B6 in human liver microsomes assessed as remaining activity at 10 uM using bupropion as substrate preincubated for 5 mins followed by addition of NADPH regenerating system and measured after 15 mins by LC-MS/MS analysis relative to control; type: ADME; settings: probe bupropion, read-out: Activity; how it was run: as §1
T1 sequence (P20813 whole entry): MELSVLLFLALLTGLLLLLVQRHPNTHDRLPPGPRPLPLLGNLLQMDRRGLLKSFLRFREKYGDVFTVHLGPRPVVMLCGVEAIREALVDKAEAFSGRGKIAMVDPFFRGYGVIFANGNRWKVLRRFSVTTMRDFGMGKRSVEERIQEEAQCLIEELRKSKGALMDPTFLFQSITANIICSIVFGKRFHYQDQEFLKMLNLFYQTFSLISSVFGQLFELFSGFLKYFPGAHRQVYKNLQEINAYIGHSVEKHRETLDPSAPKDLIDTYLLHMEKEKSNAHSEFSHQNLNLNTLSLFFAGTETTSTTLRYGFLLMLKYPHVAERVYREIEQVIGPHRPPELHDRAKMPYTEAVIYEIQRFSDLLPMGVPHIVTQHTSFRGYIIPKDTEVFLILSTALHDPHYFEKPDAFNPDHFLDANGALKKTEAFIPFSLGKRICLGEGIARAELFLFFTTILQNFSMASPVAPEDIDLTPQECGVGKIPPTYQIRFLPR

[11] = Metabolic stability in rat liver microsomes assessed as parent compound remaining at 1 uM preincubated for 5 mins followed by addition of NADPH regenerating system and measured after 30 mins by LC-MS/MS method; type: ADME, microsome; settings: read-out: Stability
How it was run: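 Liver microsomes (0.5 mg/mL) in 0.1 M phosphate buffer with test article at 1 μM. Preincubated 5 min at 37 °C, then NADPH regeneration system added and incubated 30 min at 37 °C. Quenched with acetonitrile containing chlorpropamide internal standard and centrifuged; supernatant analysed by LC-MS/MS for % parent remaining. Verapamil served as positive control.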

[12] = biological target: T2, CYP2C8 (Homo sapiens, UniProt P10632); test: Inhibition of CYP2C8 in human liver microsomes assessed as remaining activity at 10 uM preincubated for 5 mins followed by addition of NADPH regenerating system and measured after 15 mins by LC-MS/MS analysis relative to control; type: ADME; settings: read-out: Activity
T2 sequence (P10632 whole entry): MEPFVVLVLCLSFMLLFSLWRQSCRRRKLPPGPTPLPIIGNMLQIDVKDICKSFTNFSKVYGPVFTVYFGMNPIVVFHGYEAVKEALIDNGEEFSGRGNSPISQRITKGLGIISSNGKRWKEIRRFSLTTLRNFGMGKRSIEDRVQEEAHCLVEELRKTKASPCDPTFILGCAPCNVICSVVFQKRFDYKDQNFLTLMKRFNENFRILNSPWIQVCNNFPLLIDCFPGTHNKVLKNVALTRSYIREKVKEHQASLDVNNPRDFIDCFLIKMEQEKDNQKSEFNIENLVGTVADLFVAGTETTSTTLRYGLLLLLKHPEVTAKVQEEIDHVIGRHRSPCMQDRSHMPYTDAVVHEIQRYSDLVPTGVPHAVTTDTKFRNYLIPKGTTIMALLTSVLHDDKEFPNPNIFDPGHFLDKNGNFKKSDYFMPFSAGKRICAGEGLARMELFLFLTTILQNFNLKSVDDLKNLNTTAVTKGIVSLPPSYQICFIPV

CYP3A4, sequence (P08684 whole entry): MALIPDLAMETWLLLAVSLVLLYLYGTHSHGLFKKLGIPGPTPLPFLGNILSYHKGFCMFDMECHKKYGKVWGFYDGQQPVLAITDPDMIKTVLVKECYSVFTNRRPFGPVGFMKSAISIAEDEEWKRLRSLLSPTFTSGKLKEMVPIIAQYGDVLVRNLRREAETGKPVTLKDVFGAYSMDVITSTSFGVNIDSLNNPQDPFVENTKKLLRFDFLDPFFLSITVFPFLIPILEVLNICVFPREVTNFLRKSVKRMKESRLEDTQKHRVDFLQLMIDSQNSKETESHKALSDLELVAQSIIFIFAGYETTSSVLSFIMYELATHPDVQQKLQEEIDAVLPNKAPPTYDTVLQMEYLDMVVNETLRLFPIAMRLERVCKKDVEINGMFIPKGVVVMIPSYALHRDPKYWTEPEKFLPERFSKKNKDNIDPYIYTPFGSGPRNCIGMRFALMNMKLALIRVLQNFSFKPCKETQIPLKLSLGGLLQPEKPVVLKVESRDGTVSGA
CYP2C9, sequence (P11712 whole entry): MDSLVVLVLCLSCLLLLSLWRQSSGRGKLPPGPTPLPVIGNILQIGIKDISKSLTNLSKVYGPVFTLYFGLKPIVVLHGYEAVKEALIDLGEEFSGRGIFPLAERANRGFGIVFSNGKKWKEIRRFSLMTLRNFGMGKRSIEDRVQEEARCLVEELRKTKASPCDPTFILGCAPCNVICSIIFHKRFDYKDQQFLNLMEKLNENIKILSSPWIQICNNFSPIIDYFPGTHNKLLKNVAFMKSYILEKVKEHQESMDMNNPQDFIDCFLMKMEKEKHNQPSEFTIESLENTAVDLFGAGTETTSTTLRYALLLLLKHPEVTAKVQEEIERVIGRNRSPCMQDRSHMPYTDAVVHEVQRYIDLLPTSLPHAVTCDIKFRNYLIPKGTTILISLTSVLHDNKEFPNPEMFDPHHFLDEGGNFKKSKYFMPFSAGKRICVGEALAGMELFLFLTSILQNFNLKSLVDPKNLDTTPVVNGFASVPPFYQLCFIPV
CYP2C19, sequence (P33261 whole entry): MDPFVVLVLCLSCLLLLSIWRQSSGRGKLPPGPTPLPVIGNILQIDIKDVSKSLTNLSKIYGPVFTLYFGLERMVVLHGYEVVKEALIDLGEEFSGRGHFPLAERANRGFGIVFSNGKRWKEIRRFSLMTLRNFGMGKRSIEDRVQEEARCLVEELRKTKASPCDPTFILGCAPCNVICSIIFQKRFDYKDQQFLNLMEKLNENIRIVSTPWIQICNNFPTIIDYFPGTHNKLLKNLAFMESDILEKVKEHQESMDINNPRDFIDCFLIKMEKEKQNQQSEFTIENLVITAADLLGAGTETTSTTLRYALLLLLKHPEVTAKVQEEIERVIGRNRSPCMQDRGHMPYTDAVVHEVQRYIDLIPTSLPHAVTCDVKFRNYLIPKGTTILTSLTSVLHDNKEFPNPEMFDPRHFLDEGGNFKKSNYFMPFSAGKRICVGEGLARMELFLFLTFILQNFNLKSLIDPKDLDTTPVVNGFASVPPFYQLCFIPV
CYP2E1, sequence (P05181 whole entry): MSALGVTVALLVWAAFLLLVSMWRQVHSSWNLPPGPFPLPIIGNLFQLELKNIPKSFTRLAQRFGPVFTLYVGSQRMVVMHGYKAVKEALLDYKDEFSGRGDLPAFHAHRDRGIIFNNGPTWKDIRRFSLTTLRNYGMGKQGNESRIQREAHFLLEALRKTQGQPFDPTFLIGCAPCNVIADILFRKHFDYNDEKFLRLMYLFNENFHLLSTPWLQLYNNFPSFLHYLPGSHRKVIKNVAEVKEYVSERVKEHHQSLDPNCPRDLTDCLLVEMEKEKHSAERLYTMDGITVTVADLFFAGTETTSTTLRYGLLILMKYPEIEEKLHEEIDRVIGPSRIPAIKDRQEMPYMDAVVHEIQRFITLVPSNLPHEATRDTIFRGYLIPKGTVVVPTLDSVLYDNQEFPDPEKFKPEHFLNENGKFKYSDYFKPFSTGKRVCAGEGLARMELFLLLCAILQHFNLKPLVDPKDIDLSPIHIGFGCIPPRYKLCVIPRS

Question: Which activity at 0.25 h, 10 µM [1] does the source give for `CN(c1ncnc2[nH]ccc12)[C@H]1CN(C(=O)CC#N)CC12CC2` here?
Answer: 66%

Question: What about the efflux ratio at 25 µM [2] of the same compound?
Answer: 2.78

Question: What about the remaining at 0.5 h, 1 µM [3] of the same compound?
Answer: 84.9%

Question: What about the activity at 0.25 h, 10 µM [4] of the same compound?
Answer: 89.7%

Question: What about the activity at 0.25 h, 10 µM [5] of the same compound?
Answer: 84.4%

Question: What about the remaining at 0.5 h, 10 µM [6] of the same compound?
Answer: 95%

Question: What about the remaining at 0.5 h, 10 µM [7] of the same compound?
Answer: 98.4%

Question: What about the activity at 0.25 h, 10 µM [8] of the same compound?
Answer: 50.3%

Question: What about the fraction unbound at 4 h, 10 µM [9] of the same compound?
Answer: 0.813

Question: What about the activity at 0.25 h, 10 µM [10] of the same compound?
Answer: 91.5%

Question: And the remaining at 0.5 h, 1 µM [11]?
Answer: 84.8%

Question: What about the activity at 0.25 h, 10 µM [12] of the same compound?
Answer: 81%

Question: With `CN(c1ncnc2[nH]ccc12)[C@H]1CN(S(=O)(=O)c2cccc(C#N)c2)CC12CC2` as the compound, how does the activity at 0.25 h, 10 µM [1] read?
Answer: 55.8%

Question: What about the efflux ratio at 25 µM [2] of the same compound?
Answer: 1.17

Question: What about the remaining at 0.5 h, 1 µM [3] of the same compound?
Answer: 3.2%

Question: What about the activity at 0.25 h, 10 µM [4] of the same compound?
Answer: 33.2%

Question: What about the activity at 0.25 h, 10 µM [5] of the same compound?
Answer: 50.4%

Question: What about the remaining at 0.5 h, 10 µM [6] of the same compound?
Answer: 96.6%

Question: What about the remaining at 0.5 h, 10 µM [7] of the same compound?
Answer: > 100%

Question: And the activity at 0.25 h, 10 µM [8]?
Answer: 59.8%

Question: What about the fraction unbound at 4 h, 10 µM [9] of the same compound?
Answer: 0.142

Question: And the activity at 0.25 h, 10 µM [10]?
Answer: 92%

Question: What about the remaining at 0.5 h, 1 µM [11] of the same compound?
Answer: 2.4%

Question: And the activity at 0.25 h, 10 µM [12]?
Answer: 66.2%

Question: Which activity at 0.25 h, 10 µM [1] does the source give for `CCS(=O)(=O)N1C[C@H](N(C)c2ncnc3[nH]ccc23)C2(CC2)C1` here?
Answer: 93.8%

Question: What about the efflux ratio at 25 µM [2] of the same compound?
Answer: 1.01

Question: And the remaining at 0.5 h, 1 µM [3]?
Answer: 33.9%

Question: And the activity at 0.25 h, 10 µM [4]?
Answer: 95.4%

Question: What about the activity at 0.25 h, 10 µM [5] of the same compound?
Answer: 90.7%

Question: And the remaining at 0.5 h, 10 µM [6]?
Answer: > 100%

Question: And the remaining at 0.5 h, 10 µM [7]?
Answer: > 100%

Question: What about the activity at 0.25 h, 10 µM [8] of the same compound?
Answer: 63.9%

Question: What about the fraction unbound at 4 h, 10 µM [9] of the same compound?
Answer: 0.505

Question: What about the activity at 0.25 h, 10 µM [10] of the same compound?
Answer: > 100%

Question: And the remaining at 0.5 h, 1 µM [11]?
Answer: 22.9%

Question: And the activity at 0.25 h, 10 µM [12]?
Answer: > 100%
